# A selection: hits, their analogues and other compounds. The true share with any hit is near 1.6%.
# Bfl-1 A1 inh – inhibitors of the anti-apoptotic protein A1, read as caspase activation; MEF A1-2A-BIM cells, Caspase-Glo 3/7 luminescence, 3 h; percent of clofoctol response, vehicle zero; caspase activation, % (test concentration not listed); 330,000 tested, 0.066% active;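 active means over half of replicate activation scores above 10%, or exactly half above 10 with the replicate mean above 10; inconclusive means replicate mean below 10 yet half the replicates above 10; inactive means over half of replicates below 10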
# SR-BI HDL uptake – inhibitors of mouse SR-BI mediated HDL lipid uptake | ldlA[mSR-BI] CHO cells, DiI-HDL uptake fluorescence, 3 h | 320,000 tested, 0.96% active | AID 488896 | Q61009 | inhibition, % at 12.5 µM;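 active means mean replicate inhibition of at least 70% and a set share of replicates each scoring 70 or more; inconclusive means meets just one of the two criteria; inactive means fails both criteria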;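 further: 0% = median of neutral control wells and 100% = median of positive control wells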
# Target sequence (Q61009 whole entry, looked up): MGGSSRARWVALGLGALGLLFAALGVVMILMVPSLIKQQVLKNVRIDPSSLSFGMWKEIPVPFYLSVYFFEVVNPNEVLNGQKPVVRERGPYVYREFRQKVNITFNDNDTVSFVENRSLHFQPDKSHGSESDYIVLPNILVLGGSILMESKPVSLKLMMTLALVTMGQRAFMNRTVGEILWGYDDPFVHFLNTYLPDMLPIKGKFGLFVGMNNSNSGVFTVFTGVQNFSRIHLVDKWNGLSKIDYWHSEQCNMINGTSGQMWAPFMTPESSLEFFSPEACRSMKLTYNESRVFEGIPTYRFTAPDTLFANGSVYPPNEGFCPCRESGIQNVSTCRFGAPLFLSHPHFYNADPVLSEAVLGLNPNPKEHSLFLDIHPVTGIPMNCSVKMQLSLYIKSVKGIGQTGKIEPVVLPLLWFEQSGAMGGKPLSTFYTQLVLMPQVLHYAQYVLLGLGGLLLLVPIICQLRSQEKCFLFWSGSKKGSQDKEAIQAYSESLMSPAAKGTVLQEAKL
# SR-BI uptake up – activators of SR-BI mediated HDL lipid uptake | AID 504775 | activation, % at 12.5 µM | CHO ldlA[mSR-BI] cells, DiI-HDL uptake fluorescence, 3 h; 100 = double the neutral-control signal | 320,000 tested, 0.096% active;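 active means mean replicate activation of at least 60% and every replicate at or above 60%; inconclusive means mean or all-replicate condition met, but not both; inactive means mean below 60% and not all replicates reaching 60%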;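 further: 0% = median plate neutral-control signal and 100% = twice that signal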
#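 material = CHO ldlA[mSR-BI] cells | medium = Ham's F12 with 0.5% BSA, HEPES 25 mM, pH 7.4 | reagent = fluorescent DiI-HDL, 10 µg/mL final | compound dosing = single-point compound dose | incubation = 3 h, 37 °C | measured by = bottom-read fluorescence, 550/595 nm | measure = HDL uptake via cellular fluorescence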
# H9c2 TAG inh – inhibitors of triacylglycerol accumulation; H9c2 cells, Nile Red lipid (TAG) fluorescence; cells loaded with 200 µM oleic acid; inhibition, % at 12.5 µM; 230,000 tested, 0.66% active; AID 651582;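 active means pattern-corrected inhibition of lipid staining of at least 50% with the nuclear-stain viability signal not falling by more than 50%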;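 further: 0% = DMSO wells and 100% = triacsin C control wells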
# Vif imaging – inhibitors of HIV Vif. HEK293T cells, Vif self-association by quenched fluorescence, imaging, 24 h. inhibition, % at 7.49 µM. 340,000 tested, 0.35% active; in the data active means inhibition above about 50%, passing the limit was not always enough; inconclusive means no clear call, values can overlap the other calls; inactive means below about 31%
# * marks the source's active call; other numbers are inactive results; ? = inconclusive; . = not tested or not shown.
SMILES,Bfl-1 A1 inh,SR-BI HDL uptake,SR-BI uptake up,H9c2 TAG inh,Vif imaging
N#Cc1ccccc1Cn1cc(/C=N/Nc2ccc([N+](=O)[O-])cn2)c2ccccc21,0,96*,-96,-10,158*
C[C@H](CO)N1C[C@H](C)[C@@H](CN(C)Cc2ccncc2)Oc2c(cccc2N(C)C)C1=O,0,6,-4,.,1
COc1cc(CN2CCc3ccccc3C2)cc([N+](=O)[O-])c1O,1,-6,6,.,-6
COc1ccc(-c2[nH]c(-c3ccc(C)cc3)nc2SCC(=O)NC2CCCC2)cc1,-1,80*,-80,0,-4
Cc1cc(C)c2nc(SCC(=O)Nc3ccccc3N3CCOCC3)c(C#N)cc2c1,1,17,-17,3,2
COc1ccccc1NC(=O)/C(C#N)=C/c1ccc(OCCN2CCOCC2)c(OC)c1,-1,?,-71,-1,11
CS(=O)(=O)c1ccc2nc(NC(=O)c3ccco3)sc2c1,-6,-6,6,-2,-6
Cc1ccc(C(=O)n2c3ccccc3c3ccccc32)cc1,0,74*,-74,22,.
Cc1ccc(NC(N)=S)cc1C,0,-7,7,.,4
Cn1c(=O)n(C)c2cc(NC(=O)CSc3ccccc3)ccc21,0,5,-5,3,2
O=C(NC(=S)NNC(=O)c1cc2ccccc2cc1O)c1ccco1,-7,146*,-146,-3,0
COc1ccc(NC(=S)N(CCN2CCOCC2)Cc2cc3cc4c(cc3[nH]c2=O)OCCO4)cc1,0,-4,4,11,1
CC(C)n1ncc2c(C(=O)Nc3cccc(C#N)c3)cc(C3CC3)nc21,0,75*,-75,14,-6
Cc1nnc2n1CCCCC2,1,-5,5,3,2
Cc1nc(NC(=O)C(C)Oc2cccc(Cl)c2)sc1C(=O)N(C)C (configuration not stated),0,-12,12,.,52*
CCOC(=O)C1(Cc2ccc(Cl)cc2)CCN(C(=O)CCc2ccncc2)CC1,0,24,-24,-13,-6
O=C(Nc1ccccc1Br)c1cc(=O)c2ccccc2o1,-3,.,.,.,0
COC(=O)c1ccc(/C=C/c2c(-c3ccsc3)sc3ccccc23)cc1,0,79*,-79,-2,3
COc1cc(NC(=O)COc2ccccc2[N+](=O)[O-])ccc1NC(=O)c1cccs1,.,?,-75,-6,53*
COc1ccc2nc(SCC(C)=O)c(C#N)cc2c1,-5,41,-41,.,-3
CCC1(C)Cc2c(C#N)c(SC)nc(N3CCOCC3)c2CO1 (configuration not stated),-1,.,.,7,53*
CC(NC(=O)C1CCN(C(=O)Nc2ccccc2)CC1)c1ccc(Cl)cc1 (configuration not stated),1,19,-19,-13,-7
N#CC(C(=O)Nc1ccc(Cl)c(Cl)c1)=C1Nc2ccccc2N1,1,45,-45,12,-5
CCc1ccc(/C(C)=N\Nc2ccc([N+](=O)[O-])cc2)cc1,1,34,-34,-35,60*
Cc1ccc(OCC(=O)Nc2ccc(C)c(S(=O)(=O)N3CCCCCC3)c2)c([N+](=O)[O-])n1,-1,74*,-74,19,5
SMILES,Bfl-1 A1 inh,SR-BI HDL uptake,SR-BI uptake up,H9c2 TAG inh,Vif imaging
OCC[C@@H]1C[C@H](O)[C@@H](O)[C@@]2(OCCCc3cc(C(F)(F)F)ccc32)O1,.,.,.,.,3
Cc1ccccc1C(=O)Nc1ccc(C(=O)N/N=C/c2ccc(O)cc2)cc1,1,70,-70,.,70*
Cc1ccc(C(F)(F)F)cc1NC(N)=S,0,77*,-77,-7,2
O=C(c1ccnc(Cl)c1)N1CCCC(N2CCN(c3ccccc3F)CC2)C1 (configuration not stated),1,10,-10,.,-4
COc1ccc(CCNc2c3ccccc3nc3ccccc23)cc1OC,1,-43,43,55*,-2
CC(=O)Oc1ccc(C(=O)Nc2cccc(NC(=O)c3ccco3)c2)cc1,-1,24,-24,.,-7

# Source: PubChem
